This is a sample that favours compounds with a hit; in the whole collection about 2.1% have one here.
RanGTP-Impb inh: disruptors of Ran-importin-beta complex formation – biochemical, FRET, CFP-Ran, YFP-importin-beta, homogeneous, primary screen; inhibition, % (concentration not given with the values); 300,000 tested, 1.1% active; cell-free CFP-Ran/YFP-importin-beta FRET ratio;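 active = more than half of the replicate wells show a fall in the fluorescence ratio signal beyond about 16%, limit read from the data, passing the limit was not always enough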;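 also: 0% = DMSO wells and 100% = Ran loaded with GDP instead of GTP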
Runt-SMMHC FRET: inhibitors of human RUNX1 Runt domain binding to CBFb-SMMHC; Q01196+Q13951; Cerulean-Runt/Venus-CBFb-SMMHC FRET ratio 530/480, 1 h; inhibition, % at 20 µM; 220,000 tested, 0.74% active; AID 1434;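 active = mean inhibition across duplicate retests at 20 µM reaching about 50%, limit read from the data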;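 also: 0% = DMSO wells and 100% = wells with excess untagged CBFb-SMMHC; inhibitors lower the FRET ratio by blocking Runt binding to CBFb-SMMHC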
Target sequence (Q01196 whole entry, looked up, the tested form may be a part): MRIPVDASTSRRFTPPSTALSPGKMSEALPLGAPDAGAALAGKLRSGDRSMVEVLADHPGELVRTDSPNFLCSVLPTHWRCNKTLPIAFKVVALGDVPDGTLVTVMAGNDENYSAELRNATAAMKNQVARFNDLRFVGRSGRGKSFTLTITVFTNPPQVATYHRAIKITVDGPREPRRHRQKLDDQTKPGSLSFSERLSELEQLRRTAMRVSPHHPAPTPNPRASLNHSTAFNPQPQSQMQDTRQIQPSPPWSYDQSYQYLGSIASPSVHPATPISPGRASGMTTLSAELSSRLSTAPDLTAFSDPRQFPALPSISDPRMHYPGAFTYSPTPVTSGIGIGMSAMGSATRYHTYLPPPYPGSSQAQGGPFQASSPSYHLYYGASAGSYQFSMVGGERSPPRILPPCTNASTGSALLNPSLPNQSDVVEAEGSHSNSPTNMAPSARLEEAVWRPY
Target sequence (Q13951 whole entry, looked up, the tested form may be a part): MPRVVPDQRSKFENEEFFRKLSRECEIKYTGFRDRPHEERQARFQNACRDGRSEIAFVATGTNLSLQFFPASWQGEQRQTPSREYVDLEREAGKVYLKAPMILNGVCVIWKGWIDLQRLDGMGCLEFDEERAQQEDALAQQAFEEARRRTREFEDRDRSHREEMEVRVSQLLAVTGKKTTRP
FAS TE block: blocks the thioesterase domain of human fatty acid synthase; AID 602261; 360,000 tested, 0.67% active; recombinant FAS-TE, OMFH fluorogenic substrate, fluorescence endpoint; inhibition, % at 15 µM; P49327;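 active = compounds whose normalised, plate-corrected inhibition of enzyme fluorescence in the single-dose primary screen is 50% or more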;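 also: 0% = DMSO with enzyme and 100% = substrate without enzyme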
Runt-CBFb FRET: blocks binding of human RUNX1 Runt domain to CBFb; Q01196+Q13951; Cerulean-Runt/Venus-CBFb FRET ratio 530/480, 1 h; inhibition, % at 20 µM; 220,000 tested, 0.46% active; AID 1496;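 active = inhibition over about 50% at 20 µM in the single-dose screen, limit read from the data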;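 also: 0% = DMSO wells and 100% = excess unlabeled CBFb competitor control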
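Assay system: Cerulean-Runt domain fusion protein, energy donor; Signal: fluorescence energy transfer, 422 nm excitation, 530/480 nm emission; Timing: 1 h compound exposure, room temperature; Control set: unlabeled CBFb; Medium: Tris buffer pH 7.5 with salts and BSA; Compound: single test concentration of 20 µM, 1% DMSO final; Probe or stimulus: Venus-CBFb 100 nM.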
Calpain2 inh: blocks pig calpain II enzyme activity; purified calpain II, fluorogenic peptide substrate, 30 min; inhibition, % at 16 µM; 220,000 tested, 0.37% active;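 active = inhibition above about 50%, limit read from the data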
YIC counter: counter-screen: alters YIC FRET probe signal; shares compounds with RanGTP-Impb inh; Purified YIC probe, intramolecular FRET ratio YFP/CFP; IC50, µM; 1,000 tested, 40% active; AID 435026;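 active = fitted half-maximal inhibitory concentration no more than tenfold above the top dose tested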
Active calls of the source: *; i = inactive; ? = inconclusive; nt = no result shown.

SMILES | RanGTP-Impb inh | Runt-SMMHC FRET | FAS TE block | Runt-CBFb FRET | Calpain2 inh | YIC counter
Cc1ccccc1NS(=O)(=O)c1ccc2oc(=O)ccc2c1 | 2.1 | nt | -8.1 | nt | nt | nt
O=C(CSc1nc2ccccc2c(=O)n1-c1ccccc1F)Nc1ccc2c(c1)CCC2 | 1.1 | -2.6 | 25.6 | 1.3 | -53.5 | nt
O=C(CNC(=O)c1cccs1)c1ccc(Br)cc1 | 3.7 | nt | -3.5 | nt | nt | nt
CC(=O)N1CCc2cc(S(=O)(=O)CCC(=O)NCc3ccco3)ccc21 | -1.9 | 1.7 | -3.6 | -0.6 | -6.7 | nt
Cc1cccc2sc(NC(=O)CN3C(=O)NC4(CCCC4)C3=O)nc12 | 2.7 | nt | -4.6 | nt | nt | nt
N#C/C(=C/c1cn(CC(=O)O)c2ccccc12)C(=O)NCc1ccccc1 | 22.6* | 3.8 | -2.0 | 4.5 | -30.0 | >50
CCn1c(COc2ccccc2)nnc1SCC(=O)NC1CC1 | -1.1 | nt | -3.0 | nt | nt | nt
O=C(O)c1cn(Cc2cccnc2)c(=O)c2ccccc12 | 17.6* | 1.4 | nt | -1.0 | 35.2 | >50
Cn1c(N/N=C/c2cc3ccccc3nc2Cl)nc2ccccc21 | 17.3* | -0.1 | -5.4 | 1.9 | 17.1 | i
O=[N+]([O-])c1ccc(S(=O)(=O)N2CCC3(CC2)OCCN3S(=O)(=O)c2cccs2)cc1 | 5.1 | nt | 28.4 | nt | nt | nt
COc1ccccc1C(=O)c1cc2ccc(O)cc2oc1=O | 54.8* | 126.6* | -4.5 | 114.4* | 16.6 | 7.12*
Cc1cccc(OCC(=O)NNc2c3ccccc3nc3ccccc23)c1 | 32.6* | 15.1 | 12.2 | 10.2 | 16.4 | >50
Cc1cccc(NC(=O)c2cc3c(s2)-c2c(C)cccc2OC3)n1 | 29.7* | 61.4 | 0.1 | -18.2 | -83.7 | 7.29*
Cc1sc2ncnc(SC(C)C(=O)N3c4ccccc4Sc4ccccc43)c2c1C (stereo unspecified) | 3.3 | 0.0 | 21.6 | 9.9 | -41.9 | nt
COc1ccc(S(=O)(=O)NC2CC2)cc1Cl | ? | nt | -1.8 | nt | nt | nt
CC(=O)NNC(=O)c1nc(-c2ccccc2)c(C)o1 | 1.3 | -2.5 | -6.2 | -0.8 | -7.6 | nt
COc1ccccc1/C=C/c1nc(C#N)c(N(C)C)o1 | 27.9* | nt | 15.2 | nt | nt | 13.1*
COc1ccc([C@H]2CC(=O)C=C(c3ccc(Cl)c(C(F)(F)F)c3)C2)cc1OC | nt | nt | 26.9 | nt | nt | nt
COc1ccccc1C(=O)NCCNc1nc2cc(C)cc(C)c2cc1C#N | 18.9* | nt | 18.9 | nt | nt | 40*
CC(C)(C)C(=O)NC(=S)Nc1ccc(S(=O)(=O)Nc2nccs2)cc1 | 17.5* | -11.8 | -4.1 | 2.7 | 19.8 | >50
Cn1c(SCc2cccnc2)nc2c(c1=O)SCC2 | -0.7 | -5.7 | -1.2 | 4.4 | 14.1 | nt
CNc1cc(F)nc(F)n1 | 26.9* | 36.1 | -6.1 | 14.0 | -25.2 | 21.6*
Cc1csc2ncnc(NC3CCN(Cc4ccccc4)CC3)c12 | 19.3* | -5.8 | 2.5 | 0.9 | 6.3 | >50
CCOC(=O)N1CCN(C(=O)c2ccc(N(C)S(=O)(=O)c3ccc(C)cc3)cc2)CC1 | 0.0 | nt | -2.7 | nt | nt | nt
Cc1cc(C(=O)N2CCc3c([nH]c4ccccc34)C2c2c(F)cccc2Cl)no1 (stereo unspecified) | 27.5* | 2.3 | 11.8 | 1.3 | -17.0 | >50
SMILES | RanGTP-Impb inh | Runt-SMMHC FRET | FAS TE block | Runt-CBFb FRET | Calpain2 inh | YIC counter
Cn1c(/C=C/c2ccccc2)nc2ccccc21 | 0.5 | 4.3 | 1.1 | -0.3 | -269.8 | nt
CCc1nc2ccc(C(=O)N3CCN(c4ccccc4)CC3)cc2nc1CC | 5.4 | nt | 5.9 | nt | nt | nt
COc1ccc(OC)c(NC(=O)C2CCN(S(=O)(=O)c3cccs3)CC2)c1 | 0.9 | -2.5 | 1.2 | 0.0 | 11.5 | nt
COc1cc2c(cc1OC)CN(S(=O)(=O)/C=C/c1ccccc1)CC2 | 0.4 | nt | 5.8 | nt | nt | nt
COC(=O)c1cc(C(=O)OC)[nH]n1 | 20.0* | -2.7 | -5.1 | 1.9 | 18.3 | >50
CCCCCN(C(=O)CN(C)Cc1ccc(OC)cc1OC)c1c(N)n(CCCC)c(=O)[nH]c1=O | 19.6* | 3.9 | -1.5 | 2.3 | 8.8 | >50
O=C(Cc1cc(=O)oc2cc(O)ccc12)NCC1CCC(C(=O)O)CC1 (stereo unspecified) | 31.9* | 62.5* | -2.4 | 107.8* | i | 9.83*
Cc1ccc(S(=O)(=O)N2CCN(CC(=O)Nc3ccnn3C3CCCC3)CC2)cc1 | nt | nt | -0.7 | nt | nt | nt
C[C@]12C(=O)N(c3ccc(Br)cc3)C(=O)N1[C@@H]1c3ccccc3OC[C@@H]1[C@H]2c1ccccc1 | 2.1 | nt | 47.3 | nt | nt | nt
O=C(NCc1ccco1)c1c(F)c(F)c(F)c(C(=O)NCc2ccco2)c1F | 1.3 | -0.5 | -5.1 | -0.7 | -3.0 | nt
CCCN(CC1CCCO1)C(=O)CCc1nnc(CCc2ccc(OC)cc2)o1 (stereo unspecified) | 1.6 | nt | -4.8 | nt | nt | nt
CCN(CC)Cc1oc(CO)cc(=O)c1O | -3.3 | -0.2 | 1.1 | 1.4 | 1.1 | nt
COc1ccc(CC(=O)Nc2ccccc2C(=O)N2CCCC2)cc1 | 0.2 | nt | -5.2 | nt | nt | nt
Oc1ccc(/C=N/Nc2ccc3ccccc3c2)c(O)c1 | 16.4* | 33.2 | 5.5 | 15.4 | -62.2 | >50
CCc1nc(N=C(N)N)nc2ccccc12 | 0.4 | 0.0 | nt | -1.3 | -17.4 | nt
Cn1c(=O)cc(OCCCC(=O)NCc2ccccn2)c2ccccc21 | 22.5* | 0.1 | -8.2 | -6.1 | 7.3 | >50
CCOc1ccc(N(CC(=O)NCc2ccco2)C(=O)CCC(=O)Nc2nccs2)cc1 | ? | nt | -3.0 | nt | nt | nt
Cc1ccc(-c2c(C(=O)N/N=C/c3ccc4c(c3)OCO4)nnn2-c2nonc2N)cc1 | 22.8* | nt | 15.3 | nt | nt | >50
CCOC(=O)[C@H]1[C@H]2COc3ccc(C)cc3[C@@H]2N2C(=O)c3ccc(Cl)cc3NC(=O)[C@@]12C | nt | nt | 17.4 | nt | nt | nt
O=C(c1ccco1)c1cc2c(ccc3ccccc32)oc1=O | 24.0* | 30.2 | -1.5 | 18.7 | -262.5 | 21.1*
COc1cc2cc(CN(Cc3cccs3)C(=S)Nc3cccc(C)c3)c(=O)[nH]c2cc1OC | 2.6 | 0.5 | nt | -6.6 | -45.4 | nt
COc1ccc(CCNc2nc3ccccc3n3nnnc23)cc1OC | 27.9* | 30.8 | -9.7 | 18.6 | -120.5 | 24.8*

Compound activity from PubChem.
